# Test results: publication PMC5490379 (Molecular pharmaceutics, 2017)
# Legend:
# [1] = molecular target: T1, σ2 receptor (Rattus norvegicus, UniProt Q5U3Y7); assay: In vitro σ2 binding assay; details: for Ki σ2: rat liver membrane homogenates, 3 nM [^3H]DTG, 1 μM dextrallorphan; for fold reduction in σ2 affinity: compared with 3a
# T1 sequence (Q5U3Y7 1-176): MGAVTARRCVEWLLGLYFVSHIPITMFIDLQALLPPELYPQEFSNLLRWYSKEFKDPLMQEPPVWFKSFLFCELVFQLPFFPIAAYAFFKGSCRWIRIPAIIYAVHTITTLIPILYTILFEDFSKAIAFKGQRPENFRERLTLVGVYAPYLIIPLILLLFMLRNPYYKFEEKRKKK
# Summary of the method: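 Rat liver membrane homogenate (150–200 µg protein) incubated with 3 nM [3H]DTG (39.4 Ci/mmol) plus 1 µM dextrallorphan to mask σ1 sites, with test compound from 10-4 to 10-12 M. Conditions as for σ1: 50 mM Tris-HCl pH 8.0, 25 °C, 120 min, then filtration. […] IC50 by curve fitting, converted to Ki by Cheng-Prusoff.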
# [2] = molecular target: σ1 receptor (Cavia porcellus, UniProt Q60492); assay: In vitro σ1 binding assay; set-up: species or system guinea pig; details: for Ki σ1: guinea pig brain membrane homogenates; for fold reduction in σ1 affinity: compared with 3a
# Chain of σ1 receptor (Cavia porcellus, UniProt Q60492) (Q60492 whole entry): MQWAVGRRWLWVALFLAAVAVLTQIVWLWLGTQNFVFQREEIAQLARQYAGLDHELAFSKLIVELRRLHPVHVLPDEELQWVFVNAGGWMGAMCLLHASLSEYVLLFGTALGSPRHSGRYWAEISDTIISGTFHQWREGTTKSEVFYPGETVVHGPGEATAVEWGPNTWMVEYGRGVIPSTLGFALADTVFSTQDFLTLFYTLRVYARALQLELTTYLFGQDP
# Summary of the method: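 Guinea pig brain membrane homogenate (300–500 µg protein) incubated with 3 nM [3H]-(+)-pentazocine (51.7 Ci/mmol) and test compound (10-4 to 10-12 M) in 50 mM Tris-HCl pH 8.0, 25 °C, 120 min. Stopped with ice-cold 10 mM Tris-HCl pH 8.0, filtered on PEI-soaked glass fibre filters, washed twice. […] IC50 by iterative curve fitting; Ki by Cheng-Prusoff. Protein by Lowry.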
# [3] = Mouse liver microsomal assay; type: in vitro ADME; details: liver microsomes
# Summary of the method: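 Mouse liver microsomes (20 mg/mL stock) diluted in 0.1 M phosphate buffer containing 3.3 mM MgCl2. Test compound added from a 100 µM stock, with verapamil as positive control. Intact test compound quantified over time by LC-MS/MS, and metabolic degradation half-life derived from its disappearance.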
# [4] = test system: σ1 receptor; details: ref [10]; cited from earlier work
# [5] = test system: PC-3 prostate tumors; details: mice bearing PC-3 prostate tumors; ref [30]; cited from earlier work
smiles,measurement,setting,value
"O=C(NCCN1CCCCC1)c1cc(Br)ccc1O [Compound 2, 5-Bromo-2-hydroxy-N-{2-(piperidin-1-yl)ethyl}benzamide]",Ki σ2,[1],devoid of σ receptor binding affinity
same,Ki σ1,[2]; 3 nM [^3H]-(+)-pentazocine,devoid of σ receptor binding affinity
"O=C(NCCN1CCCCC1)c1cc(Br)ccc1OCCF [Compound 3a, 5-Bromo-2-(2-fluoroethoxy)-N-{2-(piperidin-1-yl)ethyl}benzamide]",half-life at 1 μM,[3],5.94 min
same,Ki,"[2]; Ki σ1, guinea pig brain membrane homogenates, 3 nM [^3H]-(+)-pentazocine",6.3 nM
"O=C(NCCN1CCCCC1)c1cc(Br)ccc1OCCCF [Compound 3b, 5-Bromo-2-(3-fluoropropoxy)-N-{2-(piperidin-1-yl)ethyl}benzamide]",fold reduction in σ2 affinity,[1],9 fold
same,fold reduction in σ1 affinity,[2],9 fold
O=C(NCCN1CCCCC1)c1ccc(I)cc1 [Compound 4-IPAB],σ1 affinity,[4],nanomolar
"O=C(NCCN1CCCCC1)c1ccc(O)c(Br)c1 [Compound 6, 3-Bromo-4-hydroxy-N-{2-(piperidin-1-yl)ethyl}benzamide]",Ki σ2,[1],devoid of σ receptor binding affinity
same,Ki σ1,[2]; 3 nM [^3H]-(+)-pentazocine,devoid of σ receptor binding affinity
"O=C(NCCN1CCCCC1)c1ccc(OCCF)c(Br)c1 [Compound 7a, 3-Bromo-4-(2-fluoroethoxy)-N-{2-(piperidin-1-yl)-ethyl}benzamide]",fold reduction in σ2 affinity,[1],4 fold
same,fold reduction in σ1 affinity,[2],6 fold
COc1ccc(C(=O)NCCN2CCCCC2)cc1I [PIMBA],σ1 affinity,[4],nanomolar
[11CH3]Oc1cccc2c1CCCC2CCCN1CCN(C2CCCCC2)CC1 (stereo not shown) [[^11C]PB28],tumor uptake,[5],poor tumor uptake
